Compounds with a hit are over-represented: about 2.3% of the library has one in this group of screens.
HIV Env fusion: inhibitors of HIV Env-mediated cell fusion; HeLa-JRFL Env/CEM21 cell fusion, luciferase; AID 651610; inhibition, % at 12.3 µM; 360,000 compounds, 1.1% hits;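 active = mean replicate inhibition score of at least 50 and every replicate individually at or above 50; inconclusive = only one of the two criteria met; inactive = mean below 50 and not all replicates reaching 50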;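 note: 0% = plate neutral controls and 100% = maraviroc near 300 nM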
EWS-Fli block: blocks EWS/Fli oncoprotein-driven transcription; 350,000 compounds, 0.67% hits; AID 651661; A673 NR0B1-luciferase reporter, viability-normalised; inhibition, % at 12.6 µM;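 active = mean inhibition of at least 50% after viability correction, with every replicate also passing that limit; inconclusive = mean reaches 50% but only one of two replicates passes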;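 note: firefly luciferase signal divided by Alamar Blue viability fluorescence both relative to DMSO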
CFTR F508del cor: CFTR F508del correction in bronchial cells. CFBE cells, YFP halide quenching; stimulated with forskolin plus potentiator P3; % fluorescence drop versus neutral controls. activity (quench increase), % at 7.58 µM. 350,000 compounds, 0.36% hits. AID 720511;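 active = mean added fluorescence quench of at least 8% versus neutral control, with both replicates also reaching 8%; inconclusive = only one of the mean or replicate conditions met; inactive = mean below 8% and not both replicates reaching 8%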;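 note: cells transiently co-express mutant CFTR-F508del with the halide-sensitive YFP; corrector assay measuring rescue of mutant channel to the surface after 24 h compound exposure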
PGC1a acetyl inh: lowers PGC1a acetylation signal in U2OS cells; 350,000 compounds, 0.17% hits; inhibition, % at 15.6 µM; AlphaScreen anti-acetyl-lysine; with virally co-expressed GCN5 acetyltransferase;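 active = every replicate shows inhibition of at least 40%; inconclusive = mean inhibition at least 40% but some replicate below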;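 note: 0% = neutral control wells and 100% = positive control wells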
FN deposition inh: fibronectin deposition inhibition. inhibition, % at 12.6 µM. 350,000 compounds, 0.086% hits. AH1F fibroblasts, Alexa488-fibronectin deposition fluorescence, overnight;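 active = mean inhibition across replicates of 30% or more, regardless of how many single replicates reach that level; inconclusive = mean under 30% yet at least half of replicates reach 30%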;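 note: positive control wells lacked labelled fibronectin entirely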
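Test system: AH1F fibroblast monolayer depositing Alexa488-labelled fibronectin into matrix. Input: 10000 cells per well. Technique: fluorescence, ex 485 nm, em 525 nm. Buffer or medium: DMEM plus 2% serum, read in PBS. Timing: 1 h cell adhesion before compound, then overnight fibronectin incubation. Compound: single dose, pinned. Read-out basis: inhibition from reduced deposited-fibronectin fluorescence.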
PAX8 inh HTS: inhibitors of PAX8 transcriptional activity in RMG-I cells; RMG-I TPO-luciferase reporter, SteadyGlo, 24 h; inhibition, % at 12.6 µM; 360,000 compounds, 1.2% hits; AID 652154;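 active = mean replicate inhibition at least 60% with every replicate also reaching 60%; inconclusive = only one of the two criteria is met; inactive = mean below 60% and not all replicates reaching 60%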;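 note: luciferase light reporting Pax8 driven TPO promoter activity; plate controls were median of neutral control wells for no effect and mitoxantrone controls for full effect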
Numbers without * were called inactive; ? = inconclusive; . = no result shown; [ ] = remark or other dose.

SMILES | HIV Env fusion | EWS-Fli block | CFTR F508del cor | PGC1a acetyl inh | FN deposition inh | PAX8 inh HTS
CNC[C@@H]1Oc2ccc(NS(C)(=O)=O)cc2CC(=O)N([C@H](C)CO)C[C@H]1C | 65*[16.7 µM] | 2 | 0 | 3 | . | 12
O=C(CSc1nc2ncc(Br)cc2[nH]1)c1cccc([N+](=O)[O-])c1 | -15 | 67* | . | . | . | 15
C[C@H](CO)N1C[C@H](C)[C@H](CN(C)S(=O)(=O)c2ccccc2)Oc2ccc(NC(=O)Nc3ccccc3)cc2CC1=O | 80*[16.7 µM] | 4 | -1 | -7 | . | 4
C[C@@H]1CN([C@H](C)CO)S(=O)(=O)c2ccc(-c3cccc(F)c3)cc2O[C@@H]1CN(C)S(=O)(=O)c1ccc(F)cc1 | 56*[16.7 µM] | -9 | 0 | 2 | 0 | .
COCC(=O)N1CC2(C1)[C@H](c1ccc(-c3cccc(C)c3)cc1)[C@H](CO)N2C(=O)C1CC1 | . | -4 | 1 | -11 | . | -26
COc1nc(-c2ccccc2Cl)ccc1C#N | 56* | . | . | 1 | . | .
Cc1ccc(S(=O)(=O)N2C[C@H]3[C@H]4C(=O)N(c5ccccc5)C(=O)[C@H]4CC(=O)[C@H]3[C@@H]2c2ccc(Cl)cc2)cc1 | . | -18 | -1 | -4 | 4 | 13
COc1ccc(CCC(=O)N2CCN(S(=O)(=O)c3ccc4ccccc4c3)CC2)cc1 | . | . | . | -20 | . | .
Cn1c(=O)c(/C=C/c2ccccc2)nc2ccccc21 | -83 | -25 | . | . | . | -58
CSc1n[nH]c(NC(=O)c2c(-c3c(Cl)cccc3Cl)noc2C)n1 | -8 | 3 | 0 | 65* | 5 | 6
Clc1ccccc1OCc1nnc(-c2ccccc2Br)o1 | . | . | . | -17 | . | .
CC1=NN(c2nc(-c3ccc(C)cc3)cs2)C(=O)C1N=Nc1ccc(C(N)=O)cc1 (stereo unspecified) | -2 | 55* | -6 | 12 | 0 | 3
CC(=O)c1c(C)[nH]c(C(=O)CSc2nnc(C3CCCCC3)n2N)c1C | 64* | . | . | -14 | -8 | 11
COc1ccc2nc(C)cc(Nc3ccc(C)cc3)c2c1 | 23 | -17 | 0 | 0 | 5 | -5
COC(=O)[C@]12CCCCC=C1N(Cc1cccc3ccccc13)C(=O)[C@H](CC(=O)N1CCN(C(=O)c3ccco3)CC1)C2 | 26 | 0 | 1 | . | -3 | 92*
COc1ccc2c3c(n(C)c2c1)[C@H](CO)N(C(=O)Nc1ccc(F)cc1)CC31CCN(C(=O)c2ccc3c(c2)OCO3)CC1 | . | -8 | 2 | 13 | -2 | 77*
O=C(COC(=O)c1ccc(Cl)nc1)Nc1cc(S(=O)(=O)N2CCOCC2)ccc1Cl | 0 | -5 | 4 | -2 | -9 | -7
Cc1ccc(S(=O)(=O)N[C@H]2CC[C@H](CCNC(=O)C3CCC3)O[C@@H]2CO)cc1 | 9[16.7 µM] | -2 | -1 | -8 | . | -2
O=C(c1cnn2c(C(F)F)cc(-c3ccccc3)nc12)N1CCN(Cc2ccc3c(c2)OCO3)CC1 | 58* | . | 2 | . | 4 | 20
O=C(Cc1ccc(Cl)cc1Cl)Nc1ccncc1 | 73* | 29 | 0 | . | . | 27
COc1ccc2c3c([nH]c2c1)[C@@H](CO)N(Cc1nccs1)CC31CCN(C(=O)C2CCOCC2)CC1 | . | -7 | -1 | 6 | . | .
C[C@@H]1CN([C@H](C)CO)C(=O)c2c(c3ccccc3n2C)-c2ccccc2CO[C@H]1CN(C)C(=O)C1CC1 | 1[16.7 µM] | 11 | 1 | -27 | -7 | 6
O=C(Nc1ccc(F)cc1)Nc1ccc2c(c1)[C@H]1C[C@H](CC(=O)N3CCCCC3)O[C@H](CO)[C@H]1O2 | -1[16.7 µM] | 3 | -1 | 5 | 3 | 10
O=C(Cc1ccccc1)N1CC(=O)N2[C@H](C1)[C@@H](c1ccc(C#Cc3ccccc3)cc1)[C@@H]2CO | . | . | 8.0* | 0 | . | .

Screening results (PubChem BioAssay)
